In assay [1] the target is PDE3B (Homo sapiens, UniProt Q13370). The assay is classed as biochemical.
In assay [2] the test system is human HT-29 colon tumor cell line. As to the kind of experiment: HT-29 tumor cell growth inhibition. The assay is classed as cell-based. In a few lines:
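Human HT-29 colon tumour cells. Two-stage screen: test compounds first tested at one concentration in triplicate for % growth inhibition.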

Where [3] appears, read: PDE3 inhibition IC50, cGMP, substrate cGMP.
[4] abbreviates: read-out: % PDE3 inhibition at 50 μM, cAMP, substrate cAMP, 50 μM.
Setting [5] is: read-out: % PDE3 inhibition at 50 μM, cGMP, substrate cGMP, 50 μM.
[6] abbreviates: Homo sapiens, HT-29, read-out: HT-29 growth inhibition: IC50.
Where [7] appears, read: PDE3 inhibition IC50, cAMP, substrate cAMP.

Where two headings read alike, the source gives them in different places.

Sequence of PDE3B (Q13370 whole entry): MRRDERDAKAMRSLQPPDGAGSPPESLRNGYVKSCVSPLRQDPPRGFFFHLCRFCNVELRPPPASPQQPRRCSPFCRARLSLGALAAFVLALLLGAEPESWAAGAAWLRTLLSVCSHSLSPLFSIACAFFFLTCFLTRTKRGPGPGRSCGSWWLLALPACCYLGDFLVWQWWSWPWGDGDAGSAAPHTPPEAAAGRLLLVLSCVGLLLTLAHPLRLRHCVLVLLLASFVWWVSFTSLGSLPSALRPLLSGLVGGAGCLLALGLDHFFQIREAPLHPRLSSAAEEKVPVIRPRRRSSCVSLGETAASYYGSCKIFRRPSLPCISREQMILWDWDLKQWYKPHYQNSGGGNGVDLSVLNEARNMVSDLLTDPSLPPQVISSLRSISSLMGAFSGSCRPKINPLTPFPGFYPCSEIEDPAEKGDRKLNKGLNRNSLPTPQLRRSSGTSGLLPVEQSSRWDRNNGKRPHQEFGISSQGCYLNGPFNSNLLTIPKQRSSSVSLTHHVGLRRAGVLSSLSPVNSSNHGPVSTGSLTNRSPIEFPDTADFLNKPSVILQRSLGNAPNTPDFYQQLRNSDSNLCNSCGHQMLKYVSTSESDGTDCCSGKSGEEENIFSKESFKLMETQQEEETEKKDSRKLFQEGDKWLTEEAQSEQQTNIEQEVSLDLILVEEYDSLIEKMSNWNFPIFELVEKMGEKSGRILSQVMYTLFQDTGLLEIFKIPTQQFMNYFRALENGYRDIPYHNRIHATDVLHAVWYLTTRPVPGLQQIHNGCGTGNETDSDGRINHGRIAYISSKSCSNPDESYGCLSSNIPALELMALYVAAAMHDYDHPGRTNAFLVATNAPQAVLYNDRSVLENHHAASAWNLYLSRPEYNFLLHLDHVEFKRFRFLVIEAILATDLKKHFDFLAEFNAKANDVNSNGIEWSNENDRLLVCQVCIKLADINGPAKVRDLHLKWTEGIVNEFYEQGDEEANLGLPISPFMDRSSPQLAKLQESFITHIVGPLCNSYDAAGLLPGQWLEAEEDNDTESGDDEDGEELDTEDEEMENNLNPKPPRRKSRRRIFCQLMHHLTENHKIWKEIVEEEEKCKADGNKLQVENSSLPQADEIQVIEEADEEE

Regarding “6-(2-Bromophenyl)-4-(2-ethoxyphenyl)-2-oxo-1,2-dihydropyridine-3-carbonitrile [Compound 4]”, in assay [1] (substrate cAMP, 50 μM), the “% PDE3 inhibition at 50 μM, cAMP” value turned out to be 70%. For the same compound, the “% PDE3 inhibition at 50 μM, cGMP” value in assay [1] (substrate cGMP, 50 μM) is reported as 72%. For the same compound, the “HT-29 growth inhibition: % Growth inhibition at 50 μM” value in assay [2] (HT-29 colorectal cancer cell line, 50 μM, triplicate) came to 68%. In addition, the concentration for half-maximal inhibition (IC50) in assay [2] (read-out: HT-29 growth inhibition: IC50, HT-29 colorectal cancer cell line, 10 concentrations) came out at 15.5 µM.

Take `COc1ccccc1-c1cc(-c2cccc(Br)c2)nc(N)c1C#N` [Compound 1, 2-Amino-6-(3-bromophenyl)-4-(2-methoxyphenyl)nicotinonitrile]: the IC50 in assay [1] (setting [3]) came to 4 µM. In addition, the inhibition at 50 µM is no more than 50% in assay [1] (setting [4]) and 105% in assay [1] (setting [5]).

With `CCOc1ccccc1-c1cc(-c2cccc(Br)c2)nc(N)c1C#N` [Compound 2, 2-Amino-6-(3-bromophenyl)-4-(2-ethoxyphenyl)nicotinonitrile], the inhibition at 50 µM in assay [1] (setting [5]) is no more than 50%. The IC50 in assay [2] (setting [6]) amounted to 43 µM.

As for `COc1ccccc1-c1cc(-c2ccc(-c3ccc(Br)cc3)cc2)nc(N)c1C#N` [Compound 3, 2-Amino-6-(4′-bromobiphenyl-4-yl)-4-(2-methoxyphenyl)nicotinonitrile], the IC50 was determined as 35.6 µM in assay [1] (setting [7]), 13.4 µM in assay [1] (setting [3]) and 32 µM in assay [2] (setting [6]). The inhibition at 50 µM turned out to be 55% in assay [1] (setting [4]) and 85% in assay [1] (setting [5]).

As for `N#Cc1c(-c2ccccc2Cl)cc(-c2ccccc2Br)[nH]c1=O` [Compound 5, 6-(2-Bromophenyl)-4-(2-chlorophenyl)-2-oxo-1,2-dihydropyridine-3-carbonitrile], the half-maximal inhibitory concentration (IC50) turned out to be 6.2 µM in assay [1] (setting [7]), 10.5 µM in assay [1] (setting [3]) and 10.4 µM in assay [2] (setting [6]). Further, the results for the inhibition at 50 µM in assay [1] (setting [4]) and in assay [1] (setting [5]) were 77% and 75%, respectively.

`CCOc1ccccc1-c1cc(-c2cccc(Br)c2)nc2ncnc(N)c12` [Compound 6, 7-(3-Bromophenyl)-5-(2-ethoxyphenyl)pyrido[2,3-d]pyrimidin-4-amine]: the IC50 in assay [1] (setting [3]) was found to be 10.9 µM; in assay [2] (setting [6]) it was 18.3 µM. The inhibition at 50 µM in assay [1] (setting [4]) was 48%; in assay [1] (setting [5]) it was 85%. Besides, the “PDE3 inhibition with cAMP as substrate (in words)” value in assay [1] (substrate cAMP) is on record as “did not inhibit PDE3”.

On to `COc1ccccc1-c1cc(-c2cccc(Br)c2)nc2nc[nH]c(=O)c12` [Compound 7, 7-(3-Bromophenyl)-5-(2-methoxyphenyl)pyrido[2,3-d]pyrimidin-4(3H)-one], for which the IC50 in assay [1] (setting [7]) turned out to be 24.2 µM; in assay [1] (setting [3]), 10.8 µM; in assay [2] (setting [6]), 1.34 µM. Moreover, the inhibition at 50 µM in assay [1] (setting [4]) came to 62%; in assay [1] (setting [5]), 78.6%.

Turning to `Cc1[nH]c(=O)c(C#N)cc1-c1ccncc1` [Milrinone, reference compound], the values for the inhibition at 50 µM in assay [1] (setting [4]) and in assay [1] (setting [5]) were 77% and 95%, respectively. In addition, in assay [2] (HT-29 cell line, positive control), the “induction of apoptosis to the HT-29 cell line (in words)” value was “inactivity”. For the same compound, the IC50 in assay [2] (setting [6]) is greater than 50 µM.

What is called IC50 is the concentration needed to halve the response being measured. By inhibition is commonly meant the change of the read-out against control, counted positive when it falls.

The values are drawn from article PMC5006629 (Chemical & pharmaceutical bulletin, 2013).
